Experimental data taken from ChEMBL document CHEMBL1134871, “N-aryl-prolyl-dipeptides as potent antagonists of VLA-4” (Bioorg Med Chem Lett, 2002).

Columns and labels:
[1] = Oral bioavailability in rat (Sprague-Dawley) (dose 1 mg/kg i.v.); format: ADME, organism-based; settings: in vivo, 2 mg/kg
Summary of the method: (§1)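 Sprague–Dawley rats given 1 mg/kg iv and 2 mg/kg po. Plasma half-life taken over 0–8 h.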

[2] = molecular target: Integrin alpha-4/beta-1 (Homo sapiens, UniProt P05556+P13612); assay: Inhibition of [125I]VCAM-Ig binding to human integrin alpha4-beta1 (VLA-4) of Jurkat cells; format: cell-based
Chain of Integrin alpha-4/beta-1 (P05556 whole entry, one chain of several): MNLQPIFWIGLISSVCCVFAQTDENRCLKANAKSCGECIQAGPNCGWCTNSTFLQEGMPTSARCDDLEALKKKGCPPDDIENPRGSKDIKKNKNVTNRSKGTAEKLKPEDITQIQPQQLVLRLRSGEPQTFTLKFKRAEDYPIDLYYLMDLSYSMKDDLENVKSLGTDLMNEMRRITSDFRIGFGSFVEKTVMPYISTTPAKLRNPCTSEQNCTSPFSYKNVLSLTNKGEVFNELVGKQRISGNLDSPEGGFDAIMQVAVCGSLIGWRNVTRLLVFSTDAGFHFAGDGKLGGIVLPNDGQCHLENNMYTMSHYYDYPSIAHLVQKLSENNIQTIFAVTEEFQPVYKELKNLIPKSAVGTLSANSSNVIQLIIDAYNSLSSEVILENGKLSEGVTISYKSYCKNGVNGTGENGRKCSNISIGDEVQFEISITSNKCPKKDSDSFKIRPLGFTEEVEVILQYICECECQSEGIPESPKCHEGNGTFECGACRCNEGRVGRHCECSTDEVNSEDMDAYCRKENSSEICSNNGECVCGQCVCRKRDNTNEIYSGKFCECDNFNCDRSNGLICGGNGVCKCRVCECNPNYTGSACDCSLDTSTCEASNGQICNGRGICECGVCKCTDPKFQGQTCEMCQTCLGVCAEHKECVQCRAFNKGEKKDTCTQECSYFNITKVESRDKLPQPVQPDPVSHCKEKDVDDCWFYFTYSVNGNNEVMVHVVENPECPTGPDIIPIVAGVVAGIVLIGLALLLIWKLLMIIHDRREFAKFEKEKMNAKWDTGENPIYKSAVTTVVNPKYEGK
Summary of the method: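 Filtered, washed, and bound radiolabel counted by scintillation. DMSO wells set 0% inhibition; cell-free wells set 100%. IC50 from ten-point titration by four-parameter fit, run in duplicate.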

[3] = Plasma clearance rate in Sprague-Dawley rats; format: ADME, organism-based; settings: rat, read-out: Clp; summary of the method: as §1
[4] = molecular target: T1, Integrin alpha-4/beta-7 (Homo sapiens, UniProt P13612+P26010); assay: Inhibition of [125I]MAdCAM-Ig binding to human integrin alpha4-beta7 of RPMI-8866 cells; format: cell-based
T1 sequence (P13612 whole entry): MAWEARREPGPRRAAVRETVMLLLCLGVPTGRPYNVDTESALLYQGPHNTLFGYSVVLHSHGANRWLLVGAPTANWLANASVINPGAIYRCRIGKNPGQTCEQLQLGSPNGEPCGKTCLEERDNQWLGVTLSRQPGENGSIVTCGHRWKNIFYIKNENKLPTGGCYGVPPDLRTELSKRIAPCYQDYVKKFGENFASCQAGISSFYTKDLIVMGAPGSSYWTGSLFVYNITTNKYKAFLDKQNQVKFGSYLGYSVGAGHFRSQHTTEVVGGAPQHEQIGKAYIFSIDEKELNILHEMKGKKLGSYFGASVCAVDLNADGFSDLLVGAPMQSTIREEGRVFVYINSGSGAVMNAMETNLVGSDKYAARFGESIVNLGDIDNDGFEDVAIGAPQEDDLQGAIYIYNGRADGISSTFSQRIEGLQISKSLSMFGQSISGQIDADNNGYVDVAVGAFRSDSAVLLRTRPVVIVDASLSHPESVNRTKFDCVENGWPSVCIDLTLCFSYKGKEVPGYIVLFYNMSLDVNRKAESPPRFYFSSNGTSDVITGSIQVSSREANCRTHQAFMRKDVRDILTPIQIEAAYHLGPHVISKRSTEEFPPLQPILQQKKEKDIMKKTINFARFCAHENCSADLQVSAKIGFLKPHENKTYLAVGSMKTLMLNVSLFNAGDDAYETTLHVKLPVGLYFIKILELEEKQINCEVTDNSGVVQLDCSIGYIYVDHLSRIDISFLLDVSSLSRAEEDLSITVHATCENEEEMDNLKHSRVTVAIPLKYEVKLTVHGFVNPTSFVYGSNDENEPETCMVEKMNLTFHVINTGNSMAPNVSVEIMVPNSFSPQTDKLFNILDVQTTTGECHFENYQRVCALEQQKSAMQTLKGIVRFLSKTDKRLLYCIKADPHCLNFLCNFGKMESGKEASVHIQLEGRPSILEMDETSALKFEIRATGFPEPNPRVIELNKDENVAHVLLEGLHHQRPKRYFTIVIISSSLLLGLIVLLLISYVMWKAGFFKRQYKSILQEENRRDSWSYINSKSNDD
T1 sequence (P26010 whole entry): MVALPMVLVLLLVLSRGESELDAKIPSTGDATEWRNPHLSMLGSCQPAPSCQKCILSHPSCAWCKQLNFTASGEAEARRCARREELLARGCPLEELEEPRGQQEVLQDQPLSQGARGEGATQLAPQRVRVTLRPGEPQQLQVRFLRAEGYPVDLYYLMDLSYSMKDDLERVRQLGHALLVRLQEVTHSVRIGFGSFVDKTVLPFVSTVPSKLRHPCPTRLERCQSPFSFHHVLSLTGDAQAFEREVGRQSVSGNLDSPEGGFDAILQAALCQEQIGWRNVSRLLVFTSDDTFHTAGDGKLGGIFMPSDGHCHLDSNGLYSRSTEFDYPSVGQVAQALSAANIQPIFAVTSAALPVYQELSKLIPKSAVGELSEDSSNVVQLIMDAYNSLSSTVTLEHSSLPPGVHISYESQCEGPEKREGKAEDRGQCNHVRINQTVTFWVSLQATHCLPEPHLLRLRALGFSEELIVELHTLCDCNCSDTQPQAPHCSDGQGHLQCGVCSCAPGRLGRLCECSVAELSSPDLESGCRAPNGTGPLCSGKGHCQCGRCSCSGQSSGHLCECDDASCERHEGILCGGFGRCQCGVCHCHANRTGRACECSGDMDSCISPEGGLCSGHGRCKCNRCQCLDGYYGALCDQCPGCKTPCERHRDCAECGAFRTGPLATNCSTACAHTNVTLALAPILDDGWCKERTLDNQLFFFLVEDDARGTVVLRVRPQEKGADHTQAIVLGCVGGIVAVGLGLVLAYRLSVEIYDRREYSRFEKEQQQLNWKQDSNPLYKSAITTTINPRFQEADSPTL

[5] = Plasma half-life was determined in Sprague-Dawley rats after 0-8 hr of administration; format: ADME, organism-based; settings: rat; summary of the method: as §1

| SMILES | bioavailability [1] [%] | IC50 [2] [nM] | clearance [3] [mL/min/kg] | IC50 [4] [nM] | half-life [5] [min] |
| --- | --- | --- | --- | --- | --- |
| COc1cccc(OC)c1-c1ccc(CC(NC(=O)C2(S(=O)(=O)c3ccccc3)CCCC2)C(=O)O)cc1 (stereo unspecified) | 22 | 0.11 | 122 | 5 |  |
| COc1cccc(OC)c1-c1ccc(C[C@H](NC(=O)[C@@H]2CCCN2c2ccccc2C#N)C(=O)O)cc1 | < 1 | 0.37 | 69 | 3.5 | 18 |
| COc1cccc(N2CCC[C@H]2C(=O)N[C@@H](Cc2ccc(-c3c(OC)cccc3OC)cc2)C(=O)O)c1 | 3 | 0.41 | 64 | 5.8 | 42 |
| COc1cccc(OC)c1-c1ccc(C[C@H](NC(=O)[C@@H]2CCCN2c2cc([N+](=O)[O-])cc([N+](=O)[O-])n2)C(=O)O)cc1 |  | 0.38 |  | 17 |  |
| COc1cccc(OC)c1-c1ccc(C[C@H](NC(=O)[C@@H]2CCCN2c2ccccn2)C(=O)O)cc1 | 2 | 1.9 | 29 | 18 | 18 |
| COc1cccc(OC)c1-c1ccc(C[C@H](NC(=O)[C@@H]2CCCN2c2cncnc2)C(=O)O)cc1 |  | 0.73 |  | 18.8 |  |
| COc1cccc(OC)c1-c1ccc(CC(NC(=O)C2CCCN2S(=O)(=O)c2ccccc2)C(=O)O)cc1 (stereo unspecified) | 2 | 0.05 | 127 | 2.5 | 36 |
| COc1cccc(OC)c1-c1ccc(C[C@H](NC(=O)[C@@H]2CCCN2c2cccnc2)C(=O)O)cc1 | < 1 | 0.34 | 43 | 5.5 | 12 |
| COc1cccc(OC)c1-c1ccc(C[C@H](NC(=O)[C@@H]2CCCN2c2ccccc2)C(=O)O)cc1 | 14 | 0.61 | 78 | 21 | 36 |
| COc1cccc(OC)c1-c1ccc(C[C@H](NC(=O)[C@@H]2CCCN2c2cnccn2)C(=O)O)cc1 |  | 0.17 |  | 8.9 |  |
| COc1cccc(OC)c1-c1ccc(C[C@H](NC(=O)[C@@H]2CCCN2c2ccc([N+](=O)[O-])cc2)C(=O)O)cc1 | < 1 | 1.1 | > 100 | 17.1 | 84 |
| COc1cccc(OC)c1-c1ccc(CC(NC(=O)C2(c3ccccc3)CCCC2)C(=O)O)cc1 (stereo unspecified) | 55 | 3.2 | 22 | 110 |  |
| COc1cccc(OC)c1-c1ccc(C[C@H](NC(=O)[C@@H]2CCCN2c2cncc3ccccc23)C(=O)O)cc1 |  | 1.1 |  | 45 |  |
